Values after ≈ are worked out from the molar mass of the structure shown. Active and inactive are the calls of the source. The calls are words filed in the database; no cut-off is given here. Positions of bridges follow the written chain, without caps; N, C: chain ends. Residues, ends and D or L forms follow the SMILES beside them.
Experiments:
[1] = Drug internalization in mouse RAW264.7 using FITC-labeled compound at 2 uM pre-incubated for 1 hr with clathrin-mediated endocytosis inhibitor chlorpromazine followed by compound addition and subsequent incubation for 2 hrs by flow cytometry; format: ADME, cell-based; details: raw264.7, 2 h
How it was run: (§1)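 RAW264.7 cells were pretreated 1 h at 37 °C with 3 mM amiloride, 20 µM nocodazole, 6 µg/mL chlorpromazine or 5 mM MβCD. FITC-labeled peptide was then added for 2 h at 37 °C. Extracellular fluorescence was quenched with 0.4% Trypan blue and intracellular fluorescence read by flow cytometry against an untreated control.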

Salmonella typhimurium [2] = assay: Bactericidal activity against 2 hrs-gentamicin pre-exposed Salmonella typhimurium ATCC 14028 assessed as reduction colony forming units at 50 uM incubated for 10 hrs; format: functional, Salmonella enterica subsp. enterica serovar Typhimurium
How it was run: (§2)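 Macrophage protection assay. RAW264.7 cells (5 × 10^4/well, 24 h) were infected with S. Typhimurium ATCC14028 at MOI 10 for 1 h in DMEM/10% FBS, exposed to 100 µg/mL gentamicin for 2 h at 37 °C, and PBS-washed. Peptides in DMEM/10% FBS were added for 10 h. Cells were lysed with 0.1% Triton X-100 and CFU plated; log10 CFU reduction versus untreated cells. Three replicates; two independent experiments; one-way ANOVA with Tukey.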

Salmonella typhimurium [3] = assay: Bactericidal activity against 2 hrs-gentamicin pre-exposed Salmonella typhimurium ATCC 14028 assessed as reduction colony forming units at 20 uM incubated for 10 hrs relative to marine peptide N6; format: functional, Salmonella enterica subsp. enterica serovar Typhimurium; set-up: scale not given: the % may be the effect or the level left; how it was run: as §2
[4] = Drug localisation in cytosol of mouse RAW264.7 using FITC-labeled compound at 5 uM incubated for 2 hrs by confocal microscopy; format: ADME, cell-based
How it was run: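 RAW264.7 cells were plated for 18 h at 37 °C, then given 5 µM FITC or FITC-labeled peptide for 2 h. Nuclei were stained with Hoechst 33342 and membranes with FM 4-64 (each 5 µg/mL) for 30 min at 37 °C. Cells were PBS-washed and imaged by confocal fluorescence microscopy.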

Salmonella typhimurium [5] = assay: Antibacterial activity against Salmonella typhimurium ATCC 14028 assessed as time duration for reduction in growth using cathepsin B pre-treated compound at 1 to 2 MIC incubated for 1 to 24 hrs by time kill assay; format: functional, Salmonella enterica subsp. enterica serovar Typhimurium
How it was run: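 Time-kill of cathepsin B-pretreated peptide (1 h, 37 °C, pH 5 buffer). Mid-log S. Typhimurium at 10^5 CFU/mL was exposed to 1× and 2× MIC at 37 °C with shaking at 250 rpm. Samples were taken every 2 h, serially diluted and plate-counted. N6 and ciprofloxacin served as controls.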

Salmonella typhimurium [6] = assay: Antibacterial activity against Salmonella typhimurium ATCC 14028 using 1 hr cathepsin B pre-treated compound followed by incubation for 16 to 18 hrs at pH 5 by broth microdilution method; format: functional, Salmonella enterica subsp. enterica serovar Typhimurium; details: Salmonella enterica
How it was run: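 Cathepsin B (bovine spleen, 10 µg/mL) was added for 1 h at 37 °C, and the reaction was stopped with 9 volumes of MHB. MIC was then run by broth microdilution (5 × 10^5 CFU/mL, 16–18 h, 37 °C) in medium adjusted to pH 5.0.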

Salmonella typhimurium [7] = assay: Antibacterial activity against Salmonella typhimurium ATCC 14028 infected in ICR mouse model of peritonitis assessed as reduction colony forming units in intracellular fluids at 1 umol/kg, ip dosed at 2 hrs post infection and measured after 10 hrs post dose; format: functional, Salmonella enterica subsp. enterica serovar Typhimurium
How it was run: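 Six-week-old female ICR mice (six per group) received ip S. Typhimurium ATCC14028 (5 × 10^5 CFU, 0.5 mL). Peptide was given ip 2 h post-infection and mice were killed 10 h after treatment. Peritoneum was lavaged with 5 mL ice-cold PBS and total CFU counted. For intracellular CFU, pelleted cells were treated with 100 µg/mL gentamicin for 1 h at 37 °C, washed, lysed and plated. PBS served as negative control, ciprofloxacin as positive.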

Salmonella typhimurium [8] = assay: Antibacterial activity against Salmonella typhimurium ATCC 14028 infected in ICR mouse model of peritonitis assessed as reduction colony forming units in spleen at 1 to 2 umol/kg, ip dosed at 2 hrs post infection and measured after 10 hrs post dose relative to marine peptide N6; format: functional, Salmonella enterica subsp. enterica serovar Typhimurium; set-up: scale not given: the % may be the effect or the level left
How it was run: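 Female ICR mice, six weeks old (six per group), were infected ip with S. Typhimurium ATCC14028 (5 × 10^5 CFU, 0.5 mL). Peptide was given ip at 1, 1.5 or 2 µmol/kg 2 h post-infection. Mice were killed 10 h after treatment, and kidneys and spleens were homogenized in sterile PBS for CFU counts of translocated bacteria. PBS-treated mice served as negative control, ciprofloxacin-treated mice as positive.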

Salmonella typhimurium [9] = assay: Bactericidal activity against 2 hrs-gentamicin pre-exposed Salmonella typhimurium ATCC 14028 assessed as reduction colony forming units at 50 uM incubated for 10 hrs relative to marine peptide N6; format: functional, Salmonella enterica subsp. enterica serovar Typhimurium; set-up: scale not given: the % may be the effect or the level left; how it was run: as §2
Salmonella typhimurium [10] = assay: Antibacterial activity against Salmonella typhimurium ATCC 14028 incubated for 16 to 18 hrs at pH 7.2 by broth microdilution method; format: functional, Salmonella enterica subsp. enterica serovar Typhimurium; details: Salmonella enterica
How it was run: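 Broth microdilution in MH broth. S. Typhimurium ATCC14028 was grown overnight at 37 °C to semi-log phase, pelleted, and diluted to OD600 0.01; final inoculum was 5 × 10^5 CFU/mL. Plates were incubated 16–18 h at 37 °C. MIC is the lowest peptide concentration with no visible growth. Data are in duplicate from at least two independent experiments.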

[11] = Cytotoxicity in mouse RAW264.7 assessed as cell survival at 100 uM incubated for 8 hrs by MTT assay; format: cell-based; details: RAW264.7 cells, read-out: Survival
How it was run: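 RAW264.7 cells seeded at 2.5 × 10^4 cells/well, cultured 24 h, then exposed for 8 h to 2-fold dilutions from 100 to 0.625 µM. MTT at 5 mg/mL added for 4 h, formazan dissolved in DMSO, absorbance read at 570 nm. Untreated cells served as control. Samples run in triplicate.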

[12] = Drug internalization in mouse RAW264.7 using FITC-labeled compound at 2 uM pre-incubated for 1 hr with macropinocytosis inhibitor amiloride followed by compound addition and subsequent incubation for 2 hrs by flow cytometry; format: ADME, cell-based; details: raw264.7, 2 h; how it was run: as §1
[13] = Drug uptake in mouse RAW264.7 using FITC-labeled compound at 5 uM incubated for 2 hrs by flow cytometry; format: ADME, cell-based; details: raw264.7, 2 h
How it was run: (§3)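 Confluent RAW264.7 cells were resuspended in PBS and incubated at 37 °C with 5 µM FITC-labeled peptide. Samples taken at 0.5 h and 2 h were quenched with 0.4% Trypan blue for extracellular fluorescence. Uptake (percent internalized cells) was read by flow cytometry, with free FITC as negative control.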

Salmonella typhimurium [14] = assay: Bactericidal activity against 2 hrs-gentamicin pre-exposed Salmonella typhimurium ATCC 14028 assessed as reduction colony forming units at 10 uM measured within 9 hrs; format: functional, organism-based; details: Salmonella enterica subsp. enterica serovar Typhimurium
How it was run: (§4)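 RAW264.7 cells in DMEM/10% FBS were infected with S. Typhimurium ATCC14028 at MOI 10 for 1 h, then given 100 µg/mL gentamicin for 2 h at 37 °C and washed. Cells were treated with 10 µM agent for 1, 3, 6, 9 and 12 h, lysed with 0.1% Triton X-100, and surviving intracellular bacteria were serially diluted and plated for CFU.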

[15] = Drug uptake in mouse RAW264.7 using FITC-labeled compound at 5 uM incubated for 0.5 hrs by flow cytometry; format: ADME, cell-based; details: raw264.7, 0.5 h; how it was run: as §3
Salmonella typhimurium [16] = assay: Bactericidal activity against 2 hrs-gentamicin pre-exposed Salmonella typhimurium ATCC 14028 assessed as effect on bacterial re-growth at 10 uM measured after 9 hrs; format: functional, organism-based; details: Salmonella enterica subsp. enterica serovar Typhimurium; how it was run: as §4

With `CC(C)[C@H](NC(=O)CCCCCN1C(=O)CC(SC[C@H](N)C(=O)N[C@@H](Cc2ccc(O)cc2)C(=O)NCC(=O)N[C@@H](CCCNC(=N)N)C(=O)N[C@@H](CCCCN)C(=O)N[C@@H](CCCCN)C(=O)N[C@@H](CCCNC(=N)N)C(=O)N[C@@H](CCCNC(=N)N)C(=O)N[C@@H](CCC(N)=O)C(=O)N[C@@H](CCCNC(=N)N)C(=O)N[C@@H](CCCNC(=N)N)C(=O)N[C@@H](CCCNC(=N)N)C(=O)O)C1=O)C(=O)N[C@@H](CCCNC(N)=O)C(=O)Nc1ccc(COC(=O)NCC(=O)N[C@@H](Cc2ccccc2)C(=O)N[C@@H](C)C(=O)N[C@@H](Cc2c[nH]c3ccccc23)C(=O)N[C@@H](CC(N)=O)C(=O)N[C@H](C(=O)N[C@H]2CSSC[C@@H](C(=O)N[C@@H](Cc3cnc[nH]3)C(=O)N[C@@H](CCCNC(=N)N)C(=O)N[C@@H](CCCNC(=N)N)C(=O)N[C@@H](C)C(=O)N[C@@H](CC(N)=O)C(=O)O)NC(=O)[C@H](C(C)C)NC(=O)[C@H](CCCNC(=N)N)NC(=O)[C@H](C(C)C)NC(=O)CNC(=O)[C@H](CC(N)=O)NC(=O)[C@H](CCCNC(=N)N)NC(=O)[C@H](Cc3ccc(O)cc3)NC(=O)[C@H](C(C)C)NC2=O)C(C)C)cc1` (some centres not stated) the Drug uptake [1] was “Not Active”, the Activity (Salmonella typhimurium [2]) was 2.06 log10CFU and the Activity (Salmonella typhimurium [3]) was 67.2%. For the same molecule, the Drug uptake [4] was “Active”, the Time (Salmonella typhimurium [5]) was “<=2 hr” and the MIC (Salmonella typhimurium [6]) was 13.6 µM (≈ 64.4 µg/mL). The Activity (Salmonella typhimurium [7]) was 1.39 log10CFU, the Activity (Salmonella typhimurium [8]) was 81% and the Activity (Salmonella typhimurium [9]) was 76.2%. For the same molecule, the MIC (Salmonella typhimurium [10]) was over 27.2 µM, the viability at 8 h, 100 µM [11] was 88.9% and the Drug uptake [12] was “Active”. For the same molecule, the Drug uptake [13] was 95.8%, the Activity (Salmonella typhimurium [14]) was “Active” and the Drug uptake [15] was 82.1%. The Activity (Salmonella typhimurium [16]) was “inactive”.

With `CC(C)[C@@H]1NC(=O)CNC(=O)[C@H](CC(N)=O)NC(=O)[C@H](CCCNC(=N)N)NC(=O)[C@H](Cc2ccc(O)cc2)NC(=O)[C@H](C(C)C)NC(=O)[C@@H](NC(=O)[C@@H](NC(=O)[C@H](CC(N)=O)NC(=O)[C@H](Cc2c[nH]c3ccccc23)NC(=O)[C@H](C)NC(=O)[C@H](Cc2ccccc2)NC(=O)CN)C(C)C)CSSC[C@@H](C(=O)N[C@@H](Cc2cnc[nH]2)C(=O)N[C@@H](CCCNC(=N)N)C(=O)N[C@@H](CCCNC(=N)N)C(=O)N[C@@H](C)C(=O)N[C@@H](CC(N)=O)C(N)=O)NC(=O)[C@H](C(C)C)NC(=O)[C@H](CCCNC(=N)N)NC1=O` (H-GFAWNVCVYRNGVRVCHRRAN-NH2; disulfide 7-16) the Drug uptake [1] was “Active”, the Activity (Salmonella typhimurium [2]) was 3.13 log10CFU and the Activity (Salmonella typhimurium [3]) was 96.3%. For the same molecule, the Drug uptake [4] was “Active”, the Time (Salmonella typhimurium [5]) was “<=2 hr” and the MIC (Salmonella typhimurium [6]) was 3.2 µM (≈ 7.92 µg/mL). It also gave an Activity (Salmonella typhimurium [7]) of 2.22 log10CFU, an Activity (Salmonella typhimurium [8]) of 200% and an Activity (Salmonella typhimurium [9]) of 97.6%. For the same molecule, the MIC (Salmonella typhimurium [10]) was 0.81 µM (≈ 2 µg/mL), the viability at 8 h, 100 µM [11] was 93.5% and the Drug uptake [12] was “Not Active”. For the same molecule, the Drug uptake [13] was 75.2%, the Activity (Salmonella typhimurium [14]) was “Active” and the Drug uptake [15] was 30.4%. For the same molecule, the Activity (Salmonella typhimurium [16]) was “inactive”.
